Data as given in ChEMBL document CHEMBL3044563, “Alternethanoxins A and B, polycyclic ethanones produced by Alternaria sonchi , potential mycoherbicides for Sonchus arvensis biocontrol” (2009).
Active and inactive are the calls of the source. The rule behind the calls is not given here.

Experiments:
[1] = test system: Sonchus arvensis; assay: Phytotoxicity against Sonchus arvensis (field sow-thistle) assessed as necrotic lesions at 2 mg/mL at 24 degC measured after 2 days by leaf disk-puncture assay; format: functional
How it was run: (§1)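 Plants were raised in a greenhouse from underground shoot pieces or seeds. 10 mm disks were cut with a cork borer from well-expanded leaves, laid on moist filter paper and punctured centrally with a needle. Compound was predissolved in EtOH and diluted with water (final 5% v/v EtOH), and a 10 μL droplet was applied. Disks were incubated at 24 °C under a 12 h photoperiod, and necrotic lesion diameter (mm) was measured after 2 days.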

[2] = test system: Phleum pratense; assay: Phytotoxicity against Phleum pratense (timothy grass) assessed as necrotic lesion diameter at 2 mg/mL at 24 degC measured after 2 days by leaf disk-puncture assay; format: functional; how it was run: as §1
[3] = test system: Convolvulus arvensis; assay: Phytotoxicity against Convolvulus arvensis assessed as necrotic lesion diameter at 2 mg/mL at 24 degC measured after 2 days by leaf disk-puncture assay; format: functional; how it was run: as §1
[4] = test system: Saccharomyces cerevisiae; assay: Antifungal activity against Saccharomyces cerevisiae at 100 ug/disk; format: functional, organism-based
How it was run: (§2)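 Test organisms were S. cerevisiae (antifungal) and X. campestris, E. coli and B. subtilis (antibacterial). Compound applied to a disk at 100 μg per disk, following a previously described disk method.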

[5] = test system: Escherichia coli; assay: Antibacterial activity against Escherichia coli at 100 ug/disk; format: functional, organism-based; how it was run: as §2
[6] = test system: Calendula officinalis; assay: Phytotoxicity against Calendula officinalis assessed as necrotic lesion diameter at 2 mg/mL at 24 degC measured after 2 days by leaf disk-puncture assay; format: functional; how it was run: as §1
[7] = test system: Xanthomonas campestris; assay: Antibacterial activity against Xanthomonas campestris at 100 ug/disk; format: functional, organism-based; how it was run: as §2
[8] = test system: Taraxacum officinale; assay: Phytotoxicity against Taraxacum officinale (dandelion) assessed as necrotic lesion diameter at 2 mg/mL at 24 degC measured after 2 days by leaf disk-puncture assay; format: functional; how it was run: as §1
[9] = test system: Amaranthus retroflexus; assay: Phytotoxicity against Amaranthus rethroflexus assessed as necrotic lesion diameter at 2 mg/mL at 24 degC measured after 2 days by leaf disk-puncture assay; format: functional; how it was run: as §1
[10] = test system: Bacillus subtilis; assay: Antibacterial activity against Bacillus subtilis at 100 ug/disk; format: functional, organism-based; how it was run: as §2
[11] = test system: Sonchus arvensis; assay: Phytotoxicity against Sonchus arvensis (field sow-thistle) assessed as necrotic lesion diameter at 4 mg/mL at 24 degC measured after 2 days by leaf disk-puncture assay; format: functional; how it was run: as §1
[12] = test system: Cirsium arvense; assay: Phytotoxicity against Cirsium arvense (Canada thistle) assessed as necrotic lesion diameter at 2 mg/mL at 24 degC measured after 2 days by leaf disk-puncture assay; format: functional; how it was run: as §1
[13] = test system: Aegopodium podagraria; assay: Phytotoxicity against Aegopodium podagraria (bishop's weed) assessed as necrotic lesion diameter at 2 mg/mL at 24 degC measured after 2 days by leaf disk-puncture assay; format: functional; how it was run: as §1
[14] = test system: Elymus repens; assay: Phytotoxicity against Elymus repens (couch grass) assessed as necrotic lesion diameter at 2 mg/mL at 24 degC measured after 2 days by leaf disk-puncture assay; format: functional; how it was run: as §1
[15] = test system: Sonchus arvensis; assay: Phytotoxicity against Sonchus arvensis (field sow-thistle) assessed as necrotic lesions at 1 mg/mL at 24 degC measured after 2 days by leaf disk-puncture assay; format: functional; how it was run: as §1

Row | Structure (SMILES) | Activity [1] | Activity [2] [mm] | Activity [3] [mm] | Activity [4] | Activity [5] | Activity [6] [mm] | Activity [7] | Activity [8] [mm] | Activity [9] [mm] | Activity [10] | Activity [11] [mm] | Activity [12] [mm] | Activity [13] [mm] | Activity [14] [mm] | Activity [15]
1 | COc1ccc2oc3c(C(C)=O)cc(O)c4c3c2c1[C@@H](O)O4 [ALTERNETHANOXIN B] | Active | 1 | 1 | inactive | inactive | 1 | inactive | 1 | 1 | inactive | 2 | 1 | 1 | 1 | 
2 | COc1cccc2c1[C@H](O)Oc1c(O)cc(C(C)=O)c(O)c1-2 [ALTERNETHANOXIN A] |  | 1 | 1 | inactive | inactive | 1 | inactive | 1 | 1 | inactive | 4 | 1 | 1 | 1 | Active
